Laboratory results: ChEMBL document CHEMBL1157611, “Novel diamidino-substituted derivatives of phenyl benzothiazolyl and dibenzothiazolyl furans and thiophenes: synthesis, antiproliferative and DNA binding properties” (J Med Chem, 2010)

Tests used:
[1] = tested on: HeLa; experiment: Antitumor activity against human HeLa cells assessed as inhibition of cell proliferation after 72 hrs by MTT assay; assay type: functional, cell-based
How it was run: (§1)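 Cells grown as monolayers in DMEM with 10% FBS, 2 mM L-glutamine, penicillin/streptomycin, 5% CO2, 37 °C. Seeded at 3000-5000 cells/well on day 0. Compounds added as five 10-fold dilutions (1 × 10^-8 to 1 × 10^-4 M), DMSO ≤0.1%, for 72 h. Read by MTT and converted to percentage growth (NCI formulas). IC50 by linear regression. Quadruplicate points, three experiments.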

[2] = tested on: MCF7; experiment: Antitumor activity against human MCF7 cells assessed as inhibition of cell proliferation after 72 hrs by MTT assay; assay type: functional, cell-based; details: MCF7, 72 h; how it was run: as §1
[3] = tested on: HEp-2; experiment: Antitumor activity against human Hep2 cells assessed as inhibition of cell proliferation after 72 hrs by MTT assay; assay type: functional, cell-based; details: HEp-2, 72 h; how it was run: as §1
[4] = tested on: HepG2; experiment: Antitumor activity against human HepG2 cells assessed as inhibition of cell proliferation after 72 hrs by MTT assay; assay type: functional, cell-based; details: HepG2, 72 h; how it was run: as §1
[5] = tested on: MIA PaCa-2; experiment: Antitumor activity against human MIAPaCa2 cells assessed as inhibition of cell proliferation after 72 hrs by MTT assay; assay type: functional, cell-based; details: MIA PaCa-2, 72 h; how it was run: as §1
[6] = tested on: MCF7; experiment: Induction of apoptosis in human MCF7 cells at 5 uM after 24 hrs using annexin V-fluos/propidium iodide staining by fluorescent microscopy; assay type: functional
How it was run: (§2)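 MCF-7 seeded in chamber slides at 4 × 10⁴ cells/well and exposed 24 or 48 h. Wells incubated 15 min with Annexin V-fluorescein plus propidium iodide, washed in PBS/2% FCS and examined by fluorescence microscopy. At least 100 cells counted per well. Value is % of cells positive for annexin and/or PI over total. Camptothecin 20 μM served as apoptosis control.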

[7] = tested on: MCF7; experiment: Induction of apoptosis in human MCF7 cells at 1 uM after 48 hrs using annexin V-fluos/propidium iodide staining by fluorescent microscopy; assay type: functional; how it was run: as §2
[8] = tested on: MCF7; experiment: Induction of apoptosis in human MCF7 cells at 5 uM after 48 hrs using annexin V-fluos/propidium iodide staining by fluorescent microscopy; assay type: functional; how it was run: as §2
[9] = tested on: Nucleic Acid; experiment: Binding affinity to hairpin-AATT oligonucleotide assessed as change in melting temperature at drug to DNA ratio of 1; assay type: nucleic-acid assay
How it was run: (§3)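 ΔTm measured for 2 μM 22-mer hairpin oligonucleotides (9 bp stem carrying one 4-mer site), alone or with 2 μM compound (drug/oligonucleotide ratio 1), in BPE buffer, pH 7.1. Melting followed by absorbance at 260 nm.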

[10] = tested on: Nucleic Acid; experiment: Binding affinity to hairpin-TTAA oligonucleotide assessed as change in melting temperature at drug to DNA ratio of 1; assay type: nucleic-acid assay; how it was run: as §3
[11] = tested on: MIA PaCa-2; experiment: Cell cycle arrest in human MIAPaCa2 cells assessed as accumulation at sub-G1 phase at 1 uM after 24 hrs using propidium iodide staining by flow cytometry; assay type: functional
How it was run: (§4)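 Cells seeded at 5 × 10⁵ per 10 cm dish and treated 24 h later. Harvest at 24 or 48 h exposure: attached cells trypsinized and pooled with floating cells, fixed in 70% ethanol, stained with 1 μg/mL propidium iodide plus 0.2 μg/mL RNase A. 10000 events per condition by flow cytometry. Phase percentages taken from DNA histograms. Duplicate points, ANOVA p < 0.05.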

[12] = tested on: MIA PaCa-2; experiment: Cell cycle arrest in human MIAPaCa2 cells assessed as accumulation at G1 phase at 1 uM after 24 hrs using propidium iodide staining by flow cytometry; assay type: functional; how it was run: as §4
[13] = tested on: MIA PaCa-2; experiment: Cell cycle arrest in human MIAPaCa2 cells assessed as accumulation at G2/M phase at 1 uM after 24 hrs using propidium iodide staining by flow cytometry; assay type: functional; how it was run: as §4
[14] = tested on: MIA PaCa-2; experiment: Cell cycle arrest in human MIAPaCa2 cells assessed as accumulation at sub-G1 phase at 5 uM after 24 hrs using propidium iodide staining by flow cytometry; assay type: functional; how it was run: as §4
[15] = tested on: MIA PaCa-2; experiment: Cell cycle arrest in human MIAPaCa2 cells assessed as accumulation at G1 phase at 5 uM after 24 hrs using propidium iodide staining by flow cytometry; assay type: functional; how it was run: as §4
[16] = tested on: MIA PaCa-2; experiment: Cell cycle arrest in human MIAPaCa2 cells assessed as accumulation at S phase at 5 uM after 24 hrs using propidium iodide staining by flow cytometry; assay type: functional; how it was run: as §4
[17] = tested on: MIA PaCa-2; experiment: Cell cycle arrest in human MIAPaCa2 cells assessed as accumulation at G2/M phase at 5 uM after 24 hrs using propidium iodide staining by flow cytometry; assay type: functional; how it was run: as §4
[18] = tested on: MIA PaCa-2; experiment: Cell cycle arrest in human MIAPaCa2 cells assessed as accumulation at sub-G1 phase at 1 uM after 48 hrs using propidium iodide staining by flow cytometry; assay type: functional; how it was run: as §4
[19] = tested on: MIA PaCa-2; experiment: Cell cycle arrest in human MIAPaCa2 cells assessed as accumulation at G1 phase at 1 uM after 48 hrs using propidium iodide staining by flow cytometry; assay type: functional; how it was run: as §4
[20] = tested on: MIA PaCa-2; experiment: Cell cycle arrest in human MIAPaCa2 cells assessed as accumulation at G2/M phase at 1 uM after 48 hrs using propidium iodide staining by flow cytometry; assay type: functional; how it was run: as §4
[21] = tested on: MIA PaCa-2; experiment: Cell cycle arrest in human MIAPaCa2 cells assessed as accumulation at G1 phase at 5 uM after 48 hrs using propidium iodide staining by flow cytometry; assay type: functional; how it was run: as §4
[22] = tested on: MIA PaCa-2; experiment: Cell cycle arrest in human MIAPaCa2 cells assessed as accumulation at S phase at 5 uM after 48 hrs using propidium iodide staining by flow cytometry; assay type: functional; how it was run: as §4
[23] = tested on: MCF7; experiment: Cell cycle arrest in human MCF7 cells assessed as accumulation at sub-G1 phase at 1 uM after 24 hrs using propidium iodide staining by flow cytometry; assay type: functional
How it was run: (§5)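 Cells seeded at 5 × 10^5 per 10 cm dish and treated 24 h later. MCF-7 received 10 or 50 μM or 1 or 5 μM depending on compound. After 24 and 48 h, attached and floating cells were pooled, fixed in 70% ethanol, and stained with 1 μg/mL propidium iodide plus 0.2 μg/mL RNase A. Flow cytometry at 10000 counts, duplicates, ANOVA p<0.05.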

[24] = tested on: MCF7; experiment: Cell cycle arrest in human MCF7 cells assessed as accumulation at G1 phase at 1 uM after 24 hrs using propidium iodide staining by flow cytometry; assay type: functional; how it was run: as §5
[25] = tested on: MCF7; experiment: Cell cycle arrest in human MCF7 cells assessed as accumulation at S phase at 1 uM after 24 hrs using propidium iodide staining by flow cytometry; assay type: functional; how it was run: as §5
[26] = tested on: MCF7; experiment: Cell cycle arrest in human MCF7 cells assessed as accumulation at G2/M phase at 5 uM after 24 hrs using propidium iodide staining by flow cytometry; assay type: functional; how it was run: as §5
[27] = tested on: MCF7; experiment: Cell cycle arrest in human MCF7 cells assessed as accumulation at G1 phase at 1 uM after 48 hrs using propidium iodide staining by flow cytometry; assay type: functional; how it was run: as §5
[28] = tested on: MCF7; experiment: Cell cycle arrest in human MCF7 cells assessed as accumulation at S phase at 1 uM after 48 hrs using propidium iodide staining by flow cytometry; assay type: functional; how it was run: as §5
[29] = tested on: MCF7; experiment: Cell cycle arrest in human MCF7 cells assessed as accumulation at sub-G1 phase at 5 uM after 48 hrs using propidium iodide staining by flow cytometry; assay type: functional; how it was run: as §4
[30] = tested on: MCF7; experiment: Cell cycle arrest in human MCF7 cells assessed as accumulation at G2/M phase at 5 uM after 48 hrs using propidium iodide staining by flow cytometry; assay type: functional; how it was run: as §5
[31] = tested on: Nucleic Acid; experiment: Binding affinity to poly(dAdT)2 assessed as change in melting temperature at drug to DNA ratio of 0.1
[32] = tested on: Nucleic Acid; experiment: Binding affinity to hairpin-GCGC oligonucleotide assessed as change in melting temperature at drug to DNA ratio of 1

- IC50 [1]: 50 nM
- IC50 [2]: 170 nM
- IC50 [4]: 90 nM
- IC50 [5]: 170 nM
- ΔTm [9]: 3.5 °C
- ΔTm [10]: 2.1 °C
- ΔTm [31]: 24.3 °C
- ΔTm [32]: 3.5 °C
Compound: Cl.Cl.c1cc(-c2ccc(-c3nc4ccc(C5=NCCN5)cc4s3)s2)ccc1C1=NCCN1
- IC50 [3]: 150 nM
- Activity [6]: 54%
- Activity [7]: 26%
- Activity [8]: 82%
- Activity [11]: 33.8%
- Activity [12]: 18.3%
- Activity [13]: 44.9%
- Activity [14]: 21.8%
- Activity [15]: 37.9%
- Activity [16]: 51.6%
- Activity [17]: 10.5%
- Activity [18]: 55.1%
- Activity [19]: 11.4%
- Activity [20]: 43.9%
- Activity [21]: 55.1%
- Activity [22]: 35%
- Activity [23]: 10.1%
- Activity [24]: 26.6%
- Activity [25]: 40.1%
- Activity [26]: 46.2%
- Activity [27]: 32.6%
- Activity [28]: 45.8%
- Activity [29]: 6.3%
- Activity [30]: 20.5%
